A selection: hits, their analogues and other compounds. The true share with any hit is near 29%.
CYP2C9 activ = human CYP2C9 activators, primary screen, biochemical, luminescence; Cytochrome P450 2C9 (Homo sapiens), P11712; recombinant CYP2C9, luciferin-H conversion; active compounds read high; factor 1 = untreated enzyme, 0 = blocked; activation factor at 5 µM; 96,000 compounds, 1.4% hits;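 active means activation factor of 2 or more for CYP2C9 at a 5 µM dose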
Target sequence (P11712 whole entry, looked up): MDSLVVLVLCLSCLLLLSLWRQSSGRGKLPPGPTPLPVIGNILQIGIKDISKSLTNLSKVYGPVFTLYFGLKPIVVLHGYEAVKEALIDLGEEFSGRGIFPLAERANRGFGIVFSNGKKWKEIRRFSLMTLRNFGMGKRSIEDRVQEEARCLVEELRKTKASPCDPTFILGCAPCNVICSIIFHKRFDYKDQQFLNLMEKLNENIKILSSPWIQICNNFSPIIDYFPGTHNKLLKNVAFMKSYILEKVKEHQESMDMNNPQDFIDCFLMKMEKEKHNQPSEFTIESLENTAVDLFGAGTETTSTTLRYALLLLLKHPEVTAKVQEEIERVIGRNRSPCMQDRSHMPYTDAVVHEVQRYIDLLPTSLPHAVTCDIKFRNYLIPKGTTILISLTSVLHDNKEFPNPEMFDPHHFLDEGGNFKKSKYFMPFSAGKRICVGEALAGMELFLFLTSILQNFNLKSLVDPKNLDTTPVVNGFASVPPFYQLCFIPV
tolC growth inh = growth inhibitors of E. coli tolC mutant, primary screen, strain BW25113 ΔtolC::kan, 384-well. growth inhibition, % at 10 µM (by protocol). 65,000 compounds, 2.2% hits. OD615;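 active means growth inhibition at or above a cutoff equal to the mean over every tested compound plus 3 SD, cut at about 60% in these data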;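 further: growth measured after 20 h incubation at 37 °C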
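Test system: E. coli BW25113 ΔtolC::kan bacteria | Medium: Kanamycin-containing LB broth (50 µg/mL) | Dosing: One dose of 10 µM final | Times: 20 h incubation with compound, 37 °C | Detection: Optical density read at 615 nm | Read-out basis: Percent growth inhibition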
CYP2C19 inhib = blockers of cytochrome P450 2C19 activity – biochemical, luminescence, ADME assay, primary screen; P33261; CYP2C19 Supersomes, luciferin-H EGE luminescence, 30 min; inhibition, % at 5 µM; 96,000 compounds, 21% hits; AID 778, 2007;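 active means CYP2C19 inhibition above a set limit at 5 µM in the primary screen, cut at about 50% in these data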
CYP2C19 act = human CYP2C19 activators, primary screen, biochemical, luminescence; Cytochrome P450 2C19 (Homo sapiens), P33261; recombinant CYP2C19, luciferin-H EGE luminescence; active compounds read high; 0 = fully inhibited enzyme, 1 = untreated enzyme; activation factor at 5 µM; 96,000 tested, under 10 active; AID 1025, 2008;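 active means activation factor of at least 2 at 5 µM in the primary screen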
CYP2C9 inh = blockers of cytochrome P450 2C9 activity – biochemical, luminescence, ADME assay, primary screen | P11712 | CYP2C9 Supersomes, luciferin-H conversion | inhibition, % at 5 µM | 96,000 compounds, 20% hits;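 active means blocking of liver enzyme CYP2C9 beyond about 50% at 5 µM, limit read from the data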
Ecoli WT expand = growth inhibitors of wild-type E. coli, primary screen, strain BW25113, expanded library, OD600. OD600 absorbance. growth inhibition, % at 100 µM. 98,000 compounds, 0.15% hits. AID 710, 2007;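 active means growth inhibition above about 50% at one test dose, limit read from the data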;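 further: growth measured after 20 h incubation at 37 °C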
A number is an active result; n = inactive; x = no result given.

SMILES | CYP2C9 activ | tolC growth inh | CYP2C19 inhib | CYP2C19 act | CYP2C9 inh | Ecoli WT expand
O=C(Nc1ccc(F)cc1)c1cc(S(=O)(=O)Nc2ccc(F)cc2)cs1 | n | x | 76.9 | n | 90.3 | n
O=c1oc2ccccc2n1CSC1=NCCS1 | n | n | 88 | n | n | n
COc1ccccc1/C=C/C=N/n1c(COc2ccccc2)n[nH]c1=S | n | x | n | n | n | n
COc1ccc(C2CC(c3ccc(Cl)cc3Cl)n3nc(N)nc3N2)cc1 (stereo unspecified) | x | n | x | x | x | n
COc1ccccc1S(=O)(=O)Cc1ccc(C(=O)N2CCN(c3ccccn3)CC2)o1 | n | n | 53.3 | n | 51.4 | n
OC1CCCCC1Sc1nc2ccccc2s1 (stereo unspecified) | n | n | 66 | n | n | n
O=C(Nc1ccc(F)cc1F)c1sccc1SCc1cccc(C(F)(F)F)c1 | n | x | n | n | 58 | n
OCCn1c(-c2ccc3c(c2)OCO3)csc1=Nc1ccccc1 | n | 76 | 96 | n | 87 | n
CCOC(=O)CCSc1nc(C)cc(C(F)(F)F)c1C#N | n | n | 60.9 | n | n | n
CCOC(=O)c1cnc(SCC(=O)Nc2ccc(NC(=O)CC)c(OC)c2)nc1N | n | n | n | n | n | n
CCn1c(/C=C/c2ccccc2)nc2ccccc21 | 2.6 | x | n | n | n | n
FC(F)(F)C(F)(F)C(F)(F)c1nnc2ccc(N3CCOCC3)nn12 | n | n | 76.3 | n | 76.5 | n
COc1ccc(NS(=O)(=O)c2ccc(C)c(C(=O)O)c2)cc1 | n | n | n | n | n | n
CN(CC(=O)N1CCc2ccccc21)S(=O)(=O)c1ccc(Cl)cc1 | 2.7 | n | 60 | n | n | n
Cc1cc(C)n2c(SCc3ccc(C#N)cc3)nnc2n1 | n | n | n | n | n | n
Clc1ccc(-c2cc(COc3ccc4ccccc4c3)no2)cc1 | n | x | n | n | n | n
COc1ccc(N2CCN(C(=O)CSc3ccccc3)CC2)cc1 | n | n | n | n | n | n
N#CC1=C(N)SC(N)=C(C#N)C1c1c(Cl)cccc1Cl | n | n | 89 | n | 95 | n
Cc1cccc2cc(CN(Cc3nnnn3Cc3ccco3)C3CCCC3)c3nnnn3c12 | n | n | 92 | n | 94 | n
Cc1c(C(=O)NCc2ccco2)oc2ccc(S(=O)(=O)N3CCC4(CC3)OCCO4)cc12 | n | n | n | n | n | n
CCOc1cc(CNCC2CCCO2)cc(Br)c1OCC(N)=O (stereo unspecified) | n | n | n | n | n | n
COc1cccc(/C(O)=C2\C(=O)C(=O)N(c3ccccn3)C2c2ccccc2OC)c1 (stereo unspecified) | n | n | n | n | n | n
COc1ccccc1N1CCN(C(=O)CSc2nnc(NC(=O)C3CC3)s2)CC1 | n | n | n | n | 82 | n
Cc1nc2ccccc2nc1N1CCOCC1 | n | x | n | n | n | n
OCCN1CCOCCN(CCO)CCN(CCO)CC1 | n | n | n | n | n | n
SMILES | CYP2C9 activ | tolC growth inh | CYP2C19 inhib | CYP2C19 act | CYP2C9 inh | Ecoli WT expand
N#Cc1cn(CC(=O)O)c2ccccc12 | n | n | n | n | n | n
N#CCCn1c(SCC(=O)c2c[nH]c3ccccc23)nc2ccccc21 | n | n | 70 | n | n | n
CCOc1ccccc1C1C(C(=O)Nc2ccc(OC)cc2)=C(C)Nc2nc(CCCO)nn21 (stereo unspecified) | x | n | x | x | x | n
CCOC(=O)c1ccccc1NC(=O)c1cccc(F)c1 | n | x | n | n | n | n
Cc1ccccc1-c1nc2sc3c(c2c(=O)n1N)CCCC3 | n | x | n | n | n | n
C=CCNC(=S)NNC(=O)c1cccn(Cc2ccc(Cl)c(Cl)c2)c1=O | n | x | n | n | n | n
CCOC(=O)c1c(C)oc2c1c(C(c1cccnc1)N1CCN(C)CC1)c(O)c1ccccc12 (stereo unspecified) | n | n | 63 | n | n | x
COC(=O)CN(C(=O)CSc1nnc(-c2cccc(OC)c2)o1)c1ccc(OC)cc1 | n | x | n | n | 60.1 | n
O=C(O)C1NCCc2ccccc21 (stereo unspecified) | n | n | n | n | 74 | n
CS(=O)(=O)N(CC(=O)Nc1c(F)cccc1F)c1cccc([N+](=O)[O-])c1 | n | x | n | n | n | n
O=C(O)CCc1ccc(-c2ccc(F)cc2)n1Cc1ccco1 | n | n | 56.7 | n | n | n
COc1ccc(C(=O)c2ccc(N3CCN(C4CC(=O)NC4=O)CC3)cc2)cc1F (stereo unspecified) | n | n | n | n | n | n
CCOC(=O)c1c(C)c(C(=O)Nc2cc(F)ccc2F)c(C)n1C | x | n | x | x | x | x
C=CCN(CC=C)C(=O)C(=O)c1cc(C)n(-c2ccc([N+](=O)[O-])cc2)c1C | n | x | 98 | n | n | n
CS(=O)(=O)N(CC(=O)Nc1ccccc1)Cc1ccc(Cl)cc1 | n | x | 96.1 | n | 88.7 | n
COc1ccc(O)c(C(=O)CC(=O)c2ccc(F)cc2)c1 | n | 100.0 | n | n | n | n
COCCNC(=O)CCSCc1ccccc1F | n | n | n | n | n | n
CCOC(=O)c1c(C)[nH]c(C)c1C(=O)CSc1nnc(-c2ccncc2)n1C | n | n | 97.7 | n | 62.7 | n
Cc1ccc(SCc2nc3ccccc3n2CC(=O)Nc2ccccc2)cc1 | n | x | 57 | n | 84 | n
O=C(Nc1ccn(C2CC(OC(=O)c3ccccc3)C(CO)O2)c(=O)n1)c1ccccc1 (stereo unspecified) | n | n | n | n | n | n
CC1Cc2cc(C3(O)C(=O)c4ccccc4C3=O)ccc2N1 (stereo unspecified) | 2.4 | n | 60 | n | n | n
O=C(CCn1c(=O)[nH]c2ccsc2c1=O)N1CCN(c2cccc(Cl)c2)CC1 | n | n | n | n | 71.4 | n
CCC(=O)N1CCN=C1SCc1ccccc1 | n | n | n | n | n | n
CSc1nn(CCc2ccncc2)c(=S)s1 | n | n | 97 | n | 65 | n
COc1ccc(OCC(=O)NC(=S)N2CCCc3ccccc32)cc1 | n | x | 64 | n | n | n
SMILES | CYP2C9 activ | tolC growth inh | CYP2C19 inhib | CYP2C19 act | CYP2C9 inh | Ecoli WT expand
Cc1nc2nc(Cc3ccccc3)[nH]n2c(=O)c1Cl | n | n | n | n | 68.7 | n
COc1ccc(N2CCN(C(=O)CSc3nnc4c5cc(C)ccc5n(C)c4n3)CC2)cc1 | n | x | 81 | n | 56 | n
CCOC(=O)CCSc1nc(-c2ccc3c(c2)OCO3)cc(C(F)(F)F)c1C#N | n | x | n | n | n | n
c1ccc2c(-c3nc4ncccc4o3)cccc2c1 | 3.3 | n | n | n | n | n
O=C(CSc1nnc(-c2cccnc2)n1-c1ccccc1)Nc1ccc2c(c1)OCO2 | n | n | n | n | n | n
CCCCC(=O)NC(Nc1ccc(C)cn1)(C(=O)OCC)C(F)(F)F (stereo unspecified) | n | n | 65.6 | n | n | n
COc1cc(C(=O)Oc2ccccc2)ccc1OCc1c(C)noc1C | n | n | n | n | n | n

Source: PubChem (several laboratories)
